According to ChEMBL document CHEMBL1156136, “Hypoxia-activated prodrugs: substituent effects on the properties of nitro seco-1,2,9,9a-tetrahydrocyclopropa[c]benz[e]indol-4-one (nitroCBI) prodrugs of DNA minor groove alkylating agents” (J Med Chem, 2009):

Tests used:
[1] = tested on: SK-OV-3; assay: Hypoxic cytotoxicity ratio, IC50 for human SKOV3 cells in oxic condition to IC50 for human SKOV3 cells in hypoxic condition; assay type: functional
Method in brief: (§1)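 Log-phase monolayers exposed to drug for 4 h under aerobic (20% O2) or anoxic (<20 ppm O2) conditions, then sulforhodamine B staining 5 days later. IC50 interpolated as concentration lowering cell density to 50% of same-plate controls. HCR = IC50(oxic)/IC50(hypoxic), mean of intraexperiment ratios. A549 P450R line is a stable transfectant with 9-fold higher cytochrome c reduction rate than parent.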

[2] = tested on: SK-OV-3; assay: Cytotoxicity against human SKOV3 cells in oxic condition after 4 hrs by sulforhodamine B assay; assay type: functional, cell-based; conditions: SK-OV-3, 4 h; method in brief: as §1
[3] = tested on: HT-29; assay: Hypoxic cytotoxicity ratio, IC50 for human HT-29 cells in oxic condition to IC50 for human HT-29 cells in hypoxic condition; assay type: functional; method in brief: as §1
[4] = tested on: HT-29; assay: Cytotoxicity against human HT-29 cells in oxic condition after 4 hrs by sulforhodamine B assay; assay type: functional, cell-based; conditions: HT-29, 4 h; method in brief: as §1
[5] = tested on: SK-OV-3; assay: Cytotoxicity against human SKOV3 cells in hypoxic condition after 4 hrs by sulforhodamine B assay; assay type: functional, cell-based; conditions: SK-OV-3, 4 h; method in brief: as §1
[6] = tested on: HT-29; assay: Cytotoxicity against human HT-29 cells in hypoxic condition after 4 hrs by sulforhodamine B assay; assay type: functional, cell-based; conditions: HT-29, 4 h; method in brief: as §1

Structure (SMILES) | Ratio IC50 [1] | IC50 [2] | Ratio IC50 [3] | IC50 [4] | IC50 [5] | IC50 [6]
COC(=O)c1ccc2c([N+](=O)[O-])cc3c(c2c1)C(CCl)CN3C(=O)c1cc2cc(OCCN(C)C)ccc2[nH]1 (stereo not drawn) | 2.4 | 0.52 µM | 1.6 | 0.55 µM |  | 
CN(C)CCOc1ccc2[nH]c(C(=O)N3CC(CCl)c4c3cc([N+](=O)[O-])c3cc(C(N)=O)ccc43)cc2c1 (stereo not drawn) |  | 3.9 µM |  | 4.1 µM |  | 
CN(C)CCOc1ccc2[nH]c(C(=O)N3CC(CCl)c4c3cc(N)c3cc(S(N)(=O)=O)ccc43)cc2c1 (stereo not drawn) | 1.4 | 23 µM | 1.8 | 35 µM | 16 nM | 23 nM
COc1cc2cc(C(=O)N3CC(CCl)c4c3cc(N)c3ccccc43)[nH]c2c(OC)c1OC (stereo not drawn) | 1 | 1.3 µM | 0.76 | 0.86 µM | 1.7 nM | 2.5 nM
CN(C)CCOc1ccc2[nH]c(C(=O)N3CC(CCl)c4c3cc(N)c3cc(S(C)(=O)=O)ccc43)cc2c1 (stereo not drawn) | 1.7 | 14 µM | 1.6 | 11 µM | 8.2 nM | 7.3 nM
COc1cc2cc(C(=O)N3CC(CCl)c4c3cc(N)c3cc(S(C)(=O)=O)ccc43)[nH]c2c(OC)c1OC (stereo not drawn) | 1.2 | 32 µM | 0.86 | 32 µM | 25 nM | 36 nM
COC(=O)c1ccc2c3c(cc([N+](=O)[O-])c2c1)N(C(=O)c1cc2cc(OCCN(C)C)ccc2[nH]1)CC3CCl (stereo not drawn) | 1.9 | 0.44 µM | 1.2 | 0.32 µM |  | 
CN(C)CCOc1ccc2[nH]c(C(=O)N3CC(CCl)c4c3cc([N+](=O)[O-])c3ccccc43)cc2c1 (stereo not drawn) |  | 1.4 µM |  | 0.47 µM | 0.87 nM | 0.48 nM
CN(C)CCOc1ccc2[nH]c(C(=O)N3CC(CCl)c4c3cc([N+](=O)[O-])c3ccc(S(N)(=O)=O)cc43)cc2c1 (stereo not drawn) | 21 | 4.9 µM | 26 | 9 µM |  | 
CN(C)CCOc1ccc2[nH]c(C(=O)N3CC(CCl)c4c3cc([N+](=O)[O-])c3c(C#N)cccc43)cc2c1 (stereo not drawn) | 1.7 | 0.17 µM | 1.1 | 0.12 µM | 0.1 nM | 0.1 nM
COc1cc2cc(C(=O)N3CC(CCl)c4c3cc([N+](=O)[O-])c3cc(C(N)=O)ccc43)[nH]c2c(OC)c1OC (stereo not drawn) | 6.1 | 5.8 µM | 2.8 | 7.9 µM | 1.6 nM | 3.6 nM
COc1cc2cc(C(=O)N3CC(CCl)c4c3cc(N)c3cc(C#N)ccc43)[nH]c2c(OC)c1OC (stereo not drawn) | 1.3 | 10 µM | 1.9 | 15 µM | 9 nM | 11 nM
CN(C)CCOc1ccc2[nH]c(C(=O)N3CC(CCl)c4c3cc([N+](=O)[O-])c3c([N+](=O)[O-])cccc43)cc2c1 (stereo not drawn) | 2.9 | 4.1 µM | 2.2 | 2.8 µM | 1.4 nM | 1.3 nM
COc1cc2cc(C(=O)N3CC(CCl)c4c3cc([N+](=O)[O-])c3ccc(S(N)(=O)=O)cc43)[nH]c2c(OC)c1OC (stereo not drawn) | 2.6 | 12 µM | 1.9 | 24 µM | 4.9 nM | 14 nM
CN(C)CCOc1ccc2[nH]c(C(=O)N3CC(CCl)c4c3cc(N)c3cc(C(N)=O)ccc43)cc2c1 (stereo not drawn) | 1 | 13 µM | 1.4 | 61 µM | 13 nM | 48 nM
COc1cc2cc(C(=O)N3CC(CCl)c4c3cc([N+](=O)[O-])c3cc(C(C)=O)ccc43)[nH]c2c(OC)c1OC (stereo not drawn) | 19 | 5.1 µM | 5.2 | 4.1 µM | 0.44 nM | 0.93 nM
CN(C)CCOc1ccc2[nH]c(C(=O)N3CC(CCl)c4c3cc([N+](=O)[O-])c3cc([N+](=O)[O-])ccc43)cc2c1 (stereo not drawn) | 9.3 | 1.1 µM | 9.6 | 0.89 µM | 0.12 nM | 0.093 nM
COC(=O)c1ccc2c3c(cc(N)c2c1)N(C(=O)c1cc2cc(OCCN(C)C)ccc2[nH]1)CC3CCl (stereo not drawn) | 0.91 | 7.7 µM | 1.7 | 8.6 µM | 8.3 nM | 5.7 nM
CC(=O)c1ccc2c3c(cc([N+](=O)[O-])c2c1)N(C(=O)c1cc2cc(OCCN(C)C)ccc2[nH]1)CC3CCl (stereo not drawn) | 4 | 0.64 µM | 1.5 | 0.17 µM |  | 
COc1cc2cc(C(=O)N3CC(CCl)c4c3cc([N+](=O)[O-])c3ccccc43)[nH]c2c(OC)c1OC (stereo not drawn) | 2.8 | 4.2 µM | 2.5 | 3.4 µM | 1.7 nM | 1.6 nM
CC(=O)c1ccc2c3c(cc(N)c2c1)N(C(=O)c1cc2cc(OCCN(C)C)ccc2[nH]1)CC3CCl (stereo not drawn) | 1.4 | 11 µM | 1.5 | 7.6 µM | 8.2 nM | 5.6 nM
CC(=O)c1ccc2c([N+](=O)[O-])cc3c(c2c1)C(CCl)CN3C(=O)c1cc2cc(OCCN(C)C)ccc2[nH]1 (stereo not drawn) | 1.3 | 0.2 µM | 1.1 | 0.15 µM |  | 
CN(C)CCOc1ccc2[nH]c(C(=O)N3CC(CCl)c4c3cc([N+](=O)[O-])c3ccc(S(C)(=O)=O)cc43)cc2c1 (stereo not drawn) | 2.7 | 1.9 µM | 1.2 | 0.98 µM |  | 
COc1cc2cc(C(=O)N3CC(CCl)c4c3cc([N+](=O)[O-])c3ccc(S(C)(=O)=O)cc43)[nH]c2c(OC)c1OC (stereo not drawn) | 4.2 | 11 µM | 2.5 | 14 µM | 3.9 nM | 7.2 nM
CN(C)CCOc1ccc2[nH]c(C(=O)N3CC(CCl)c4c3cc([N+](=O)[O-])c3c(S(N)(=O)=O)cccc43)cc2c1 (stereo not drawn) | 4.6 | 3.7 µM | 2.3 | 2.7 µM | 800 nM | 1200 nM
CN(C)CCOc1ccc2[nH]c(C(=O)N3CC(CCl)c4c3cc([N+](=O)[O-])c3cccc([N+](=O)[O-])c43)cc2c1 (stereo not drawn) | 1.5 | 1.2 µM | 1.3 | 1.4 µM |  | 
CN(C)CCOc1ccc2[nH]c(C(=O)N3CC(CCl)c4c3cc([N+](=O)[O-])c3ccc(C(N)=O)cc43)cc2c1 (stereo not drawn) | 34 | 3.4 µM | 22 | 2.8 µM |  | 
COc1cc2cc(C(=O)N3CC(CCl)c4c3cc([N+](=O)[O-])c3c([N+](=O)[O-])cccc43)[nH]c2c(OC)c1OC (stereo not drawn) |  | > 20 µM |  | > 20 µM | > 20 nM | > 20 nM
CN(C)CCOc1ccc2[nH]c(C(=O)N3CC(CCl)c4c3cc([N+](=O)[O-])c3cc(C#N)ccc43)cc2c1 (stereo not drawn) |  | 0.81 µM |  | 0.7 µM | 0.19 nM | 0.43 nM
